From ChEMBL document CHEMBL2150975, “Discovery of a novel chemotype of tyrosine kinase inhibitors by fragment-based docking and molecular dynamics” (ACS Med Chem Lett, 2012)
Activity calls are given as the source filed them. The rule behind the calls is not given here.

Tests used:
[1] = target: T1, Ephrin type-B receptor 4 (Homo sapiens) (UniProt P54760); assay: Inhibition of EphB4 at 30 uM in presence of 30 uM ATP
T1 sequence (whole entry): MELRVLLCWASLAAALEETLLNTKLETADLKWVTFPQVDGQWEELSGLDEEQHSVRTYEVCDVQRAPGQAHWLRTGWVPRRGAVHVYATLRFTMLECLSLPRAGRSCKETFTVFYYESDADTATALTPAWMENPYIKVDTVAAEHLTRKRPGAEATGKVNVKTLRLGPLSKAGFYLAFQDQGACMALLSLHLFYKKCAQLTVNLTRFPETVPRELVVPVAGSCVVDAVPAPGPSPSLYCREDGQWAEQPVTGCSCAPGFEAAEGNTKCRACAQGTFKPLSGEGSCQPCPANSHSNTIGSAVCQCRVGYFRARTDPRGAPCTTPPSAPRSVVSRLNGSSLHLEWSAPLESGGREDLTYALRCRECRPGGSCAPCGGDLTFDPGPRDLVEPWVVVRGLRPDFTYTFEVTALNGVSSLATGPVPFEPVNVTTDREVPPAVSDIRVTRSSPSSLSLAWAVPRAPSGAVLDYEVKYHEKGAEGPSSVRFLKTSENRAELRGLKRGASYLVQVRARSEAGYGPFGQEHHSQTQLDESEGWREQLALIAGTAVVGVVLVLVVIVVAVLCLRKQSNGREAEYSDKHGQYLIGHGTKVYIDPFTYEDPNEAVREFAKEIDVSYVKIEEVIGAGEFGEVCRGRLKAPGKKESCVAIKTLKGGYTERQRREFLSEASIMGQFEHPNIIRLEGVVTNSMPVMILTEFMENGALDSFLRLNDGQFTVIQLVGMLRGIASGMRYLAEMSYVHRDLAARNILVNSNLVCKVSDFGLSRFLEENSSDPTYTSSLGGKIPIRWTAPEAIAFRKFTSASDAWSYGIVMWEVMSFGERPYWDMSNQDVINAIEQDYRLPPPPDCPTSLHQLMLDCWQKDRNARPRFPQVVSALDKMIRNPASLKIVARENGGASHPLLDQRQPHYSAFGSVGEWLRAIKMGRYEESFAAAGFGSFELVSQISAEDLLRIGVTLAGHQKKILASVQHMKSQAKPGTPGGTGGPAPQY
Outline: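 EphB4 kinase, FRET enzymatic assay run in house with a commercial EphB4 assay kit. ATP at 30 μM, compound at 30 μM. Read-out is percent inhibition at that single concentration.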

[2] = target: Proto-oncogene tyrosine-protein kinase Src (Homo sapiens, UniProt P12931); assay: Inhibition of recombinant Src catalytic domain in presence of 1 uM radiolabeled ATP
Outline: (§1)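 Radiometric enzymatic assay run by a contract lab (Reaction Biology) on the recombinant catalytic domain of each kinase, with radiolabeled ATP at 1 μM. IC50 taken from a 10-dose response.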

[3] = target: Epidermal growth factor receptor (Homo sapiens, UniProt P00533); assay: Inhibition of recombinant EGFR catalytic domain in presence of 1 uM radiolabeled ATP; outline: as §1
[4] = target: Tyrosine-protein kinase ABL1 (Homo sapiens, UniProt P00519); assay: Inhibition of recombinant Abl1 catalytic domain in presence of 1 uM radiolabeled ATP; outline: as §1
Ephrin type-B receptor 4 [5] = target: T2, Ephrin type-B receptor 4 (Homo sapiens, UniProt P54760); assay: Inhibition of EphB4 in presence of 1 uM radiolabeled ATP; outline: as §1
T2 sequence (P54760 whole entry): T1 sequence (whole entry)

Ephrin type-B receptor 4 [6] = target: T2, Ephrin type-B receptor 4; assay: Inhibition of human full length EphB4 expressed in MEF cells assessed as inhibition of human ephrin B2/FC chimera-stimulated receptor autophosphorylation; assay type: cell-based
Outline: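 Cellular EphB4 phosphorylation assay run by a contract lab (ProQinase) in murine embryonal fibroblasts (MEF) expressing exogenous full-length human EphB4. Cells were stimulated 2 h with human Ephrin-B2/Fc chimera to induce receptor tyrosine autophosphorylation. Read-out is inhibition of that autophosphorylation.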

[7] = target: Insulin-like growth factor 1 receptor (Homo sapiens) (UniProt P08069); assay: Inhibition of recombinant IGF1R catalytic domain in presence of 1 uM radiolabeled ATP; outline: as §1
Ephrin type-B receptor 4 [8] = target: T2, Ephrin type-B receptor 4; assay: Inhibition of EphB4 by FRET assay in presence of 30 uM ATP
Outline: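 In-house FRET enzymatic assay of EphB4 using a commercial EphB4 kit, ATP 30 μM. IC50 derived from concentration-response.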

[9] = target: Tyrosine-protein kinase Lck (Homo sapiens, UniProt P06239); assay: Inhibition of recombinant Lck catalytic domain in presence of 1 uM radiolabeled ATP; outline: as §1
Tyrosine-protein kinase Lck, sequence (P06239 whole entry, the tested form may be a part): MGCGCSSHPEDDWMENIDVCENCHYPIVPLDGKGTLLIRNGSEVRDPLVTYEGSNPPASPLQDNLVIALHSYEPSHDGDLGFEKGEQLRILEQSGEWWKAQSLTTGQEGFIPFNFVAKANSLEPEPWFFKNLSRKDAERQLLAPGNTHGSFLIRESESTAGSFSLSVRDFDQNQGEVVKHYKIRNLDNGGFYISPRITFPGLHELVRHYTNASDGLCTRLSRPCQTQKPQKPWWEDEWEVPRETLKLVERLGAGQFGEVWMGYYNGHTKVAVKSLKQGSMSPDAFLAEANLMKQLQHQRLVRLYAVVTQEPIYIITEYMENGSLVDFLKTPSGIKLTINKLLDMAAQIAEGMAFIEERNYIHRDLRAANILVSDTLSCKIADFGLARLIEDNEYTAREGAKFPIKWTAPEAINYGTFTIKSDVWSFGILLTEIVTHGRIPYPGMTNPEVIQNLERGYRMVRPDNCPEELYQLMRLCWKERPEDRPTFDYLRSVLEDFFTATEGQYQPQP

Insulin-like growth factor 1 receptor (Homo sapiens), sequence (P08069 31-736 limits assumed): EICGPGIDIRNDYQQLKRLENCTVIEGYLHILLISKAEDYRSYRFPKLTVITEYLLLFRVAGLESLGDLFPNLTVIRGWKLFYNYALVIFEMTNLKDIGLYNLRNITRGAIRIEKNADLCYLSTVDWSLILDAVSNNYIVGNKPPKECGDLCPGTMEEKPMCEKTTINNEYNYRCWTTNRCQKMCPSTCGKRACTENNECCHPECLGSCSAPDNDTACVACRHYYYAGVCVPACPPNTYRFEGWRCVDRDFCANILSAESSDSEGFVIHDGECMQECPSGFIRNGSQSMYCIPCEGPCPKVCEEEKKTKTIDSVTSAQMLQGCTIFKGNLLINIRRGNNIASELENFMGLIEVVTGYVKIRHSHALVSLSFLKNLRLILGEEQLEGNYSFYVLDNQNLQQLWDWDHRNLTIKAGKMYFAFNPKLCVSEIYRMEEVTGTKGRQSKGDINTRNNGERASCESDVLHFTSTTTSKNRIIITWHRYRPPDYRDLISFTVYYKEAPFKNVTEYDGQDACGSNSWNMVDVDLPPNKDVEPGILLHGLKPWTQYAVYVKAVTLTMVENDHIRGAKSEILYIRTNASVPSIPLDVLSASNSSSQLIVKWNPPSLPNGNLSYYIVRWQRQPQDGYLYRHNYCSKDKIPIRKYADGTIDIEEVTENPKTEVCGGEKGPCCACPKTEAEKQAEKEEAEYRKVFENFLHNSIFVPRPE
Insulin-like growth factor 1 receptor (Homo sapiens), sequence (P08069 741-1367 limits assumed): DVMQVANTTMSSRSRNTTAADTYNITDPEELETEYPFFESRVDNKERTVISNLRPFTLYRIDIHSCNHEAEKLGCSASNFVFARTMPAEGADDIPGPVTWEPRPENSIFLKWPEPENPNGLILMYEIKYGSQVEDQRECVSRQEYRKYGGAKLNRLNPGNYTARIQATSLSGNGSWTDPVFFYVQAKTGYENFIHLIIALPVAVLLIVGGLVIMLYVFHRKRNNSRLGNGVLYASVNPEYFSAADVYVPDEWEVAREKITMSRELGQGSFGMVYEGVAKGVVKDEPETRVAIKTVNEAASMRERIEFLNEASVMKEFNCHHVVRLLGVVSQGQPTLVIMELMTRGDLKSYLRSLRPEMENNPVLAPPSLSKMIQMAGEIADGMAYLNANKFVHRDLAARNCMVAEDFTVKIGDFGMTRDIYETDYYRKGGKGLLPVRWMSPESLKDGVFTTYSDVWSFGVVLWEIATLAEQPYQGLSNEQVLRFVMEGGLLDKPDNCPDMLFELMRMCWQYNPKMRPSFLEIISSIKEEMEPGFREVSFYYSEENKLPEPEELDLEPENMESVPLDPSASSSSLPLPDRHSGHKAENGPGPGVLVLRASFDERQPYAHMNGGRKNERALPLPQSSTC
Epidermal growth factor receptor, sequence (P00533 whole entry, the tested form may be a part): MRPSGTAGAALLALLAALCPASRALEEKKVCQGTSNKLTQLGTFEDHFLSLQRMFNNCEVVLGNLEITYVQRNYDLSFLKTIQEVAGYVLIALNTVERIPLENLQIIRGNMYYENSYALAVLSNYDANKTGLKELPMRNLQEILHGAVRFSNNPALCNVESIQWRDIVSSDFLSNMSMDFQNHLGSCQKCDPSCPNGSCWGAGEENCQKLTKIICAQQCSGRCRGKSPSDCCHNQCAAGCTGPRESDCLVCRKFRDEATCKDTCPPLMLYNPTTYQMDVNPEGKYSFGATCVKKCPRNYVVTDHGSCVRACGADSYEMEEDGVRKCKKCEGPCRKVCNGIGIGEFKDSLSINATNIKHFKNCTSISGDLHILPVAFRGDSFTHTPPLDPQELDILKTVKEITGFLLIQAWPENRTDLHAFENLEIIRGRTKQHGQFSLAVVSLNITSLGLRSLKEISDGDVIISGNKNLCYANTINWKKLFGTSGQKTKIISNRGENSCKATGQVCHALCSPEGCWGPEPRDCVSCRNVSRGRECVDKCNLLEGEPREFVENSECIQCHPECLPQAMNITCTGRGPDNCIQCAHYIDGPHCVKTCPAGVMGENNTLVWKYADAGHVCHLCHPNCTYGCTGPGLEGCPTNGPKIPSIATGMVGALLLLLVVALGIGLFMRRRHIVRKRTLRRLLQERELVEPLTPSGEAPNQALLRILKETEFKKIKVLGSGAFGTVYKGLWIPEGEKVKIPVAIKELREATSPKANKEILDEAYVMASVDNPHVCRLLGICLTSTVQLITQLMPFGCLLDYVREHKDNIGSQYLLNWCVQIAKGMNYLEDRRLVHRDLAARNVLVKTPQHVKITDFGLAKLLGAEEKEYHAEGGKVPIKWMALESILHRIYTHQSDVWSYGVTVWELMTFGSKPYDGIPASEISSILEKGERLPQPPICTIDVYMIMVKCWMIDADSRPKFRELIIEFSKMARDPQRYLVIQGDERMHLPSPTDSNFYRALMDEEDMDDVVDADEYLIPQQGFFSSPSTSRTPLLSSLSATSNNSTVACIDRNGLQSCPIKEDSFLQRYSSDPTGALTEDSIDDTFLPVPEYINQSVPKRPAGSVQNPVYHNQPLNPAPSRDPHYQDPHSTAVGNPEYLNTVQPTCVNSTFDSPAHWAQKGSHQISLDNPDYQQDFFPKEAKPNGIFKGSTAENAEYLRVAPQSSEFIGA
Tyrosine-protein kinase ABL1, sequence (P00519 whole entry, the tested form may be a part): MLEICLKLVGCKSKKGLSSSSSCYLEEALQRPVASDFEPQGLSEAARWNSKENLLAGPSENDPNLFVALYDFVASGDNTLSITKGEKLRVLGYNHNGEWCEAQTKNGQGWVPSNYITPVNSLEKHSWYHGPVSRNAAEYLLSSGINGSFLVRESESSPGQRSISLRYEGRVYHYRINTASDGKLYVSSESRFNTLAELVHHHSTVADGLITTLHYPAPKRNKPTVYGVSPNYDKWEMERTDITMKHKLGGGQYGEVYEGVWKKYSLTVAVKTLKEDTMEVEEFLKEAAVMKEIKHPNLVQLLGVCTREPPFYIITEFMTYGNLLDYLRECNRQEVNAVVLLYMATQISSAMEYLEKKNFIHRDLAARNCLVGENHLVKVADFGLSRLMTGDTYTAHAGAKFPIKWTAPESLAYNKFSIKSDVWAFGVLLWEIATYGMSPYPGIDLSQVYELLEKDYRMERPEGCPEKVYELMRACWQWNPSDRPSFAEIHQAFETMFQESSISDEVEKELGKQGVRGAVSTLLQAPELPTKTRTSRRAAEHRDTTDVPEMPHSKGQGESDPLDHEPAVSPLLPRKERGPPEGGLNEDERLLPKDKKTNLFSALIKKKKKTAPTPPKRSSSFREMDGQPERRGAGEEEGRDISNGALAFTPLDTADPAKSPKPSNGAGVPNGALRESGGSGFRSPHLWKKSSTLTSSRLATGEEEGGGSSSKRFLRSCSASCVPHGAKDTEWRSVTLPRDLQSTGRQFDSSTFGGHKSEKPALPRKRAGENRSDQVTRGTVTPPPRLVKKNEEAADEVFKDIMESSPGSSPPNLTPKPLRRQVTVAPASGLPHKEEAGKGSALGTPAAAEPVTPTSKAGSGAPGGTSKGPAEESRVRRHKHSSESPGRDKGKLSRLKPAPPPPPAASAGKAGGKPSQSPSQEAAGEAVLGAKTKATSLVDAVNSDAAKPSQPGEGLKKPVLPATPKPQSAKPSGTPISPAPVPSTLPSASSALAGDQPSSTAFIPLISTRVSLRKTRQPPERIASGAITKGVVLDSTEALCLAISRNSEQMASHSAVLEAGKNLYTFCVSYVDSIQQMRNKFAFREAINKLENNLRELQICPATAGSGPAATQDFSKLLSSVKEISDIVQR
Proto-oncogene tyrosine-protein kinase Src, sequence (P12931 2-536 limits assumed): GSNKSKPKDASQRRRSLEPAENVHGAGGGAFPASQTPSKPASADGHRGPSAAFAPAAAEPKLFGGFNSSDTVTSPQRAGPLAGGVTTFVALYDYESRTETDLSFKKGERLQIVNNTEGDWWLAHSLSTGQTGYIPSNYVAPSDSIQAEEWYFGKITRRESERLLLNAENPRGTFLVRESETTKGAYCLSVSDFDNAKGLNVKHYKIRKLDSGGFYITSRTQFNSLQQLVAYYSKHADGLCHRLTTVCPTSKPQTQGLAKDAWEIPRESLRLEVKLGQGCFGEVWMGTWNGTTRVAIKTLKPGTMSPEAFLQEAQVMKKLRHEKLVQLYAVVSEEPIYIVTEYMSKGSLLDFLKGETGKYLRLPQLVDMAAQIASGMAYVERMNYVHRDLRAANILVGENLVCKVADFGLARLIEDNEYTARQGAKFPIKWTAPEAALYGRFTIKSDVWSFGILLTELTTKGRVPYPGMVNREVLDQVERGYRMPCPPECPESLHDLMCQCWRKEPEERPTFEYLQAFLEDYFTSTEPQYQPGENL

Compound | inhibition [1] | IC50 (Ephrin type-B receptor 4 [5]) | further results
COc1ccc(-n2c(=O)c3c(c4c(N)ncnc42)CCCC3)cc1 | 37% | – | –
COc1ccccc1-n1c(=O)c2c(c3c(N)ncnc31)CCCC2 | 5% | – | –
Cc1ccc(O)cc1-n1c(=O)c2c(c3c(N)ncnc31)CCCC2 | – | 0.16 µM | IC50 [2]: 338 nM; IC50 [3]: 1620 nM; IC50 [4]: 864 nM; IC50 (Ephrin type-B receptor 4 [6]): 930 nM; inhibition [7]: inactive; IC50 (Ephrin type-B receptor 4 [8]): 0.3 µM; IC50 [9]: 1380 nM
COc1cccc(-n2c(=O)c3c(c4c(N)ncnc42)CCCC3)c1 | 75% | 5.2 µM | IC50 (Ephrin type-B receptor 4 [8]): 9.4 µM
Cc1ccccc1-n1c(=O)c2c(c3c(N)ncnc31)CCCC2 | 48% | 8.4 µM | –

The next lines start with results.

inhibition [1] | IC50 (Ephrin type-B receptor 4 [5]) | Compound | further results
0% | – | COc1ccccc1-n1c(=O)c2c(c3c(N)ncnc31)CC(C)(C)OC2 | –
38% | 14.3 µM | COc1cccc(-n2c(=O)c3c(c4c(N)ncnc42)CC(C)(C)OC3)c1 | –
